Bioassay records (PubChem)
NadD inh: NadD (S. aureus) enzyme inhibition | actives 0.78% (n = 360,000) | inhibition, % at 20 µM | purified NadD enzyme, colorimetric absorbance read-out | AID 602399; in the data active = inhibition above about 26%
LMPTP inh: blocks human LMPTP phosphatase; P24666; recombinant LMPTP-A, OMFP fluorogenic substrate, fluorescence intensity; inhibition, % at 20 µM; actives 0.22% (n = 360,000);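 active = compounds that cut the enzyme signal by at least half of the control window in the single-dose screen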;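 note: plate controls were DMSO wells with enzyme plus substrate for no effect and substrate without enzyme for full effect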
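Material: LMPTP-A; amount: 0.625 nM enzyme; doses: single 20 µM dose; times: reaction 50 min, room temperature, dark; technique: fluorescence intensity of OMFP turnover product; benchmarks: no-enzyme and uninhibited controls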
STEP block: inhibitors of human striatal-enriched phosphatase STEP. recombinant STEP, OMFP fluorogenic substrate, fluorescence. AID 588621. inhibition, % at 20 µM. actives 0.25% (n = 360,000). P54829;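 active = inhibition at 20 µM, scaled per plate between control wells, above about 37%, limit read from the data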;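 note: 0% = DMSO with enzyme and substrate and 100% = substrate only without enzyme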
Target sequence (P54829 whole entry, looked up): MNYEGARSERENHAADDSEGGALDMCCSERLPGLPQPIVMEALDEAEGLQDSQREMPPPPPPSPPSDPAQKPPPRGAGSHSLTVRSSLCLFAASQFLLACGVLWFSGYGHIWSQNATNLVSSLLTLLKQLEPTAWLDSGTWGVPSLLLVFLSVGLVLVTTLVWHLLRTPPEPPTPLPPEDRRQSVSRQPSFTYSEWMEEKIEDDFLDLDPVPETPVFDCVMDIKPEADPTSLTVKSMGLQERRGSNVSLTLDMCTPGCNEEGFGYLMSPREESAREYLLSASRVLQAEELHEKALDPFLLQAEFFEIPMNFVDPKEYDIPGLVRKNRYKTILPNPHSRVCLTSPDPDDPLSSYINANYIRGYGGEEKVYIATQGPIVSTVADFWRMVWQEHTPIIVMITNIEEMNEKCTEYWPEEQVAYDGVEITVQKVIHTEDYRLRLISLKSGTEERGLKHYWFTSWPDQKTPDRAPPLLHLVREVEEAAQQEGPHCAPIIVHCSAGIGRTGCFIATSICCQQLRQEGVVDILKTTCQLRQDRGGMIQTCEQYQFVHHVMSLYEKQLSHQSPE
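Also added – OMFP at 25 µM · Test system – STEP tyrosine phosphatase · Technique – FITC-channel fluorescence of OMFP product · Schedule – 20 min at room temperature, dark · Evaluation – control-normalized % inhibition with plate pattern correction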
DNMT1 block: DNMT1 (human) enzyme inhibition | P26358 | DNMT1 molecular beacon, Hinp1I cleavage, fluorescence | inhibition (reported as % activation of signal), % at 10 µM | actives 0.83% (n = 360,000); in the data active = inhibition above about 50%
SUMO1-SIM PPI: alters human SUMO1 binding to SIM partners | inhibition, % at 20 µM | P63165 | SUMO1 binding to a labelled peptide, TR-FRET, 1 h | actives 0.33% (n = 360,000); in the data active = inhibition above about 37%
Target sequence (P63165 whole entry, looked up): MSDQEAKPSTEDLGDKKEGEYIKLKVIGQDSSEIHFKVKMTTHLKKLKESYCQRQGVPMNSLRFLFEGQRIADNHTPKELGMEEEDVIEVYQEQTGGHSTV
Scp1 inh: inhibitors of human Scp-1 phosphatase | Recombinant Scp1, phosphopeptide, malachite green phosphate absorbance | inhibition, % at 20 µM | actives 0.88% (n = 340,000) | AID 493091;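 active = inhibition above about 50% at 20 µM, limit read from the data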;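 note: plate controls were DMSO wells with enzyme for no effect and wells lacking enzyme for full effect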
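Material: truncated SCP-1 phosphatase (76-261aa) / Buffer or medium: 50 mM Tris acetate pH 5.5, 0.005% Tween-20, 10 mM MgCl2 / Compound dosing: one concentration, 20 µM, with 1.0% DMSO / Incubation: 45 min room-temperature reaction, 5 min colour, 30 min stabiliser / Detection: colorimetric free-phosphate detection, absorbance 630 nm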
Scp-1 conf: confirmation of human Scp-1 phosphatase inhibitors; shares compounds with Scp1 inh; recombinant SCP-1 catalytic domain, phosphate release, malachite green absorbance; inhibition, % at 20 µM; actives 61% (n = 2,500);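 note: plate controls were DMSO with enzyme for no effect and buffer wells lacking enzyme for full effect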
Scp-1 MG ctr: interferes with malachite green readout, flagging false Scp-1 hits; shares compounds with Scp1 inh; Colorimetric interference counterscreen, malachite green absorbance 630 nm; apparent inhibition (interference), % at 20 µM; 2,500 tested, under 10 active;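 note: compounds added after enzyme reaction finished so only phosphate colour detection is probed; plate controls were DMSO wells with completed Scp-1 reaction for no effect and substrate wells lacking enzyme for full effect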
Scp-1 Tm shift: validation of human Scp-1 inhibitors by thermal shift binding. AID 540329. Recombinant SCP1, Sypro Orange thermal shift Tm. actives 25% (n = 1,500). thermal shift relative to vanadate control, % at 40 µM. shares compounds with Scp1 inh;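 active = substances whose mean melting-temperature shift, as a percentage of the reference inhibitor's shift, reaches about 5.3%, limit read from the data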;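 note: 0% = Tm of DMSO wells and 100% = Tm with sodium orthovanadate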
* = called active by the depositor; · = no result shown. Shown are actives, neighbours in structure and some others; about 2.4% of the full set was active somewhere.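 Rule for the calls, unless noted: active = inhibition of at least 30% at 20 µM; inactive = the rest.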

SMILES	NadD inh	LMPTP inh	STEP block	DNMT1 block	SUMO1-SIM PPI	Scp1 inh	Scp-1 conf	Scp-1 MG ctr	others
CC(C)(C)c1ccc(OCCNC(=S)Nc2ccccc2)cc1	-5.3	1.9	2.2	-1.2	0.4	56.5*	-16.9	-11.8
CCOC(=O)c1cc(C#N)c(SCC(=O)c2cc(C#N)c(SC)nc2C)[nH]c1=O	7.1	2.0	6.3	-4.4	13.8	89.4*	23.5	-12.0
O=C(CCN1C(=O)/C(=C\C=C\c2ccccc2)SC1=S)Nc1cccc(C(=O)O)c1	26.1	46.3	14.9	15.8	11.2	85.0*	74.9*	-19.2	Scp-1 Tm shift=11.2*
COC(=O)[C@H]1C[C@H](O)CN1S(=O)(=O)c1ccc(Br)cc1F	2.3	-0.7	-2.9	7.0	2.9	53.3*	-14.8	-16.2
Cc1ccc(NC(=O)c2ccc3nc[nH]c3c2)nc1	-6.8	3.7	1.4	14.1	14.3	56.9*	43.7*	-4.9	Scp-1 Tm shift=-4.1
FC(F)(F)c1nc(-c2ccncc2)ncc1-c1nnnn1-c1ccccc1	0.9	-0.1	3.8	0.5	-9.7	78.1*	-16.0	-12.3
COc1cc(NC(=O)c2ccc(-c3cccnc3)c3ccoc23)cc(OC)c1OC	-1.5	2.2	-0.8	0.9	0.5	·	·	·
Nc1nc(Nc2ccccc2)sc1C(=O)c1ccccc1	-7.1	2.7	1.6	-7.9	-24.0	5.0	·	·
N#CC(C#N)=C1NC(N)=C(C#N)C(c2ccccc2)=C1C#N	6.3	2.6	2.4	-3.1	40.5*	·	·	·
CC1=NN(c2nc(-c3ccc(F)cc3)cs2)C(=O)C1	4.9	-0.3	-4.8	-11.6	21.7	-6.0	·	·
Cc1ccccc1C(=O)OCC(=O)N1CC(=O)Nc2ccccc21	-5.9	-1.0	0.4	-0.2	3.2	·	·	·
OCC[C@@H]1C[C@H](O)[C@@H](O)[C@@]2(CCCCO2)O1	-3.9	-3.1	-2.2	6.5	0.0	-2.3	·	·
COc1cccc(C(=O)NNC(=O)Cc2csc(N)n2)c1	-5.5	0.0	-3.6	3.7	5.6	-9.1	·	·
O=C(CSc1n[nH]c(-c2cccs2)n1)NC1CCS(=O)(=O)C1 (centres undefined)	0.2	-1.9	-1.4	1.7	1.5	49.0	·	·
O=[N+]([O-])c1cc(S(=O)(=O)Nc2ccccc2)ccc1Nc1ccccc1	-0.7	6.3	1.8	23.5	-21.1	61.0*	-3.2	-26.4
CN(C)C(=O)c1ccc(NC(=O)c2cc(-c3ccco3)nc3ccccc23)cc1	13.0	12.0	13.0	50.2*	-12.0	65.8*	58.0*	-4.6	Scp-1 Tm shift=5.0
COc1ccccc1-n1cnc2c(c1=O)c1nc3ccccc3nc1n2-c1ccc(C)c(C)c1	1.8	6.9	16.6	24.4	1.4	96.5*	66.9*	-6.2	Scp-1 Tm shift=-8.2
CCN(CC)c1ccc(C=NCCc2ccc(S(N)(=O)=O)cc2)cc1	-0.9	0.0	-0.8	1.1	-1.2	-1.3	·	·
COc1ccc(-n2nnnc2SCC(=O)NNC(=O)c2ccc([N+](=O)[O-])cc2)cc1	5.1	1.1	-1.9	2.8	19.3	5.0	·	·
CCN1CCN(C(=O)c2ccc(CS(=O)Cc3ccc(C)cc3)o2)CC1 (centres undefined)	0.9	-1.4	-0.6	1.0	2.0	-2.2	·	·
O=C(N/N=C/c1coc2ccccc2c1=O)c1ccncc1	3.0	-0.4	1.8	0.1	-4.2	-4.6	·	·
N#Cc1ccsc1NC(=O)COC(=O)C1=NNC(=O)CC1	12.4	61.8*	0.1	29.5	38.1*	70.8*	49.1*	-11.4	Scp-1 Tm shift=4.7
O=C(NNc1nc2c(F)cc(F)cc2s1)C1COc2ccccc2O1 (centres undefined)	2.1	0.9	-3.8	0.8	26.7	-5.4	·	·
CCCS(=O)(=O)N1CCCC(C(=O)NCCN2CCC(Cc3ccccc3)CC2)C1 (centres undefined)	-6.9	0.9	4.3	-0.6	1.1	-9.6	·	·
C[C@H](CO)N1C[C@H](C)[C@@H](CN(C)C(=O)Nc2ccccc2)Oc2ccc(NC(=O)c3ccncc3)cc2C1=O	8.2	0.2	1.3	10.9	-3.0	75.3*	17.7	-15.3
SMILES	NadD inh	LMPTP inh	STEP block	DNMT1 block	SUMO1-SIM PPI	Scp1 inh	Scp-1 conf	Scp-1 MG ctr	others
O=C(CCN1C(=O)/C(=C/c2ccc3c(c2)OCO3)SC1=S)NNC(=O)c1cccnc1	9.7	7.3	2.0	-2.2	-12.1	61.7*	45.8*	-9.0	Scp-1 Tm shift=0.3
CCN(CC)c1ccc(C(NC(C)=O)NC(C)=O)cc1	0.1	-1.4	0.4	0.1	-3.9	-4.8	·	·
O=C(C[n+]1ccc(C(=O)c2ccccc2)cc1)Nc1ccccc1OC(F)F	0.6	-1.6	-0.8	-2.5	-46.5	83.0*	-3.5	-0.2
C=CCOCCN1C(=O)C2C3C=CC(C2C1=O)C1C2C(=O)N(CCOCC=C)C(=O)C2C31 (centres undefined)	7.4	2.4	0.1	27.2	-0.6	60.8*	71.8*	-9.6	Scp-1 Tm shift=-20.0
CON(C)C(=O)CC1(CN(Cc2ccccc2)C(=O)OC(C)(C)C)CCCCC1	-4.8	2.1	2.8	4.8	6.5	-6.5	·	·
CC1=NNC(=O)C1CCC(=O)N/N=C/c1ccco1 (centres undefined)	4.1	-1.6	-4.2	-2.9	-3.9	-4.2	46.4*	-13.7	Scp-1 Tm shift=-21.2
CC(C)N1CCN(S(=O)(=O)c2ccccc2)CC1	-0.7	-2.9	1.0	3.0	0.3	-5.0	·	·
Cc1cc(C(=O)CN2C(=O)NC3(CCCCC3C)C2=O)c(C)n1Cc1cccs1 (centres undefined)	1.5	-1.2	0.6	-8.4	-2.3	-7.6	·	·
CCOC(=O)c1cc(-c2ccc(OC)cc2)nn1-c1ccccc1C(=O)O	-9.4	10.8	25.1	28.4	69.3*	61.4*	42.1*	-7.9	Scp-1 Tm shift=-5.9
Cc1onc(-c2c(Cl)cccc2Cl)c1C(=O)N1CCN(c2ccccc2F)CC1	-1.4	-0.2	1.4	1.5	8.6	-10.0	·	·
